Screening data: PubChem, The Scripps Research Institute Molecular Screening Center
TAAR1 antagonist = human TAAR1 antagonists, primary screen, Fluo-8 calcium fluorescence, CHO RD-HGA16 cells; Trace amine-associated receptor 1 (Homo sapiens), Q96RJ0; antagonist; inhibition, % at 3 µM; 1.5% of 360,000 active; AID 624466, 2012;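 active = inhibition above a per-plate cutoff, the mean inhibition of test compounds on that plate plus 3 SD, cut at about 49% in these data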;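 note: 0% = DMSO plus EC80 beta-PEA response and 100% = DMSO alone without agonist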
Target sequence (Q96RJ0 whole entry, looked up): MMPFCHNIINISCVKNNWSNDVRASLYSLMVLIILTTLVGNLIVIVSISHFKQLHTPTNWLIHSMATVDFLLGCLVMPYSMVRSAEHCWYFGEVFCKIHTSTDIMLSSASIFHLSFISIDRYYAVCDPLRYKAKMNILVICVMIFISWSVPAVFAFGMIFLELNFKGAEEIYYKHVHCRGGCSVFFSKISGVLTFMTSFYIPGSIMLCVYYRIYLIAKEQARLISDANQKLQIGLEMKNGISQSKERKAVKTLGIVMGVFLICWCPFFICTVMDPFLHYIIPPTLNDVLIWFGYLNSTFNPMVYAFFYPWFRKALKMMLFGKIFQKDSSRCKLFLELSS
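Assay system: CHO-derived RD-HGA16 cells stably expressing human TAAR1 plus Gα16. Timing: 140 s kinetic read after compound, 140 s after agonist. Technique: kinetic Fluo-8 calcium fluorescence measurement. Measure: % inhibition of agonist calcium response.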
TAAR1 ag = human TAAR1 agonists, primary screen, Fluo-8 calcium fluorescence, CHO RD-HGA16 cells. Trace amine-associated receptor 1 (Homo sapiens), Q96RJ0. vehicle wells 0%, saturating PEA agonist 100%. activation, % at 3 µM. 0.99% of 360,000 active;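 active = activation above the mean activation of all test compounds in the run plus 3 SD, cut at about 38% in these data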
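Test system: RD-HGA16 (CHO) cells co-expressing Gα16 and hTAAR1 / Benchmarks: DMSO vehicle as 0%, PEA at EC100 as 100% / Repeats: no replicates (n 1) / Measure: % activation from peak over basal fluorescence ratio, DMSO-to-PEA scaled / Timing: 17-24 h plating, Fluo-8 75 min 37 °C, 30 min RT / Technique: kinetic Fluo-8 calcium fluorescence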
OX1R antag-1 = antagonists of human orexin 1 receptor (OX1R) | Orexin/Hypocretin receptor type 1 (Homo sapiens), O43613 | OX1R-expressing cells, FRET antagonist read-out | inhibition, % at 6.6 µM | 1.8% of 330,000 active | AID 485270, 2010; in the data active = inhibition mostly above about 38%, no sharp cut-off; inactive = mostly below about 40%;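 note: 0% = agonist challenge alone and 100% = reference antagonist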
OX1R antag-2 = OX1R (HCRTR1) antagonists, primary screen, fluorescence, CHO/OX1R cells, Fluo-8 calcium, orexin A | Orexin/Hypocretin receptor type 1 (Homo sapiens), O43613 | Fluo-8 calcium fluorescence | inhibition, % at 5 µM | 0.43% of 330,000 active;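 active = inhibition above its plate's threshold, mean inhibition of all tested compounds on the plate plus 3 SD, cut at about 37% in these data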;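 note: 0% = orexin A challenge wells and 100% = SB-334867-A antagonist wells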
CHO parental Ca = ATP-evoked calcium signal inhibitors, parental CHO, primary screen, counter-screen for OX1R antagonist project, cell-based, fluorescence, Fluo-8 calcium dye | parental CHO-K1, ATP-induced calcium, Fluo-8 fluorescence | inhibition, % at 5.6 µM | 0.63% of 330,000 active;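 active = inhibition above that plate's mean sample inhibition plus 3 SD, cut at about 26% in these data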;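 note: 0% = ATP-challenged DMSO wells and 100% = DMSO wells without ATP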
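Measured by: calcium-sensitive Fluo-8 fluorescence / Test system: CHO parental line / Controls: ATP-challenged DMSO wells low, unchallenged DMSO wells high / Measure: % inhibition / Compound: single nominal dose of 5.6 µM per compound / Replicates: single well per compound, no replicates / Reagent: ATP as calcium-mobilizing challenge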
* hit, by the source's call. This is a sample that favours compounds with a hit; in the whole collection about 3.9% have one here.

Screening CN1CCN(c2ccc(CNC(=O)C3Cc4c(-c5ccc(Cl)cc5)ccnc4O3)cc2)CC1 (stereo not given) returned TAAR1 antagonist -19 and TAAR1 ag 5.
`CC1CCN(C(=O)COC(=O)c2cc3ccccc3oc2=O)CC1` gave TAAR1 antagonist -14, TAAR1 ag 4, OX1R antag-1 42*, OX1R antag-2 -5 and CHO parental Ca -11.
For CCOc1ccccc1OCC(=O)OCC(=O)NNC(=O)c1ccc([N+](=O)[O-])cc1 the results were TAAR1 antagonist -13, TAAR1 ag 2, OX1R antag-1 55*, OX1R antag-2 -4 and CHO parental Ca -11.
Screening COc1ccc(/C=C(/C(=O)c2cccs2)N2C=CC=CC2=C(C#N)C#N)cc1 returned TAAR1 antagonist 56* and TAAR1 ag 22.
Screening Cc1ccc(F)c(N=Cc2c(O)c3ccccc3oc2=O)c1 returned TAAR1 antagonist 5, TAAR1 ag -1, OX1R antag-1 51*, OX1R antag-2 -4 and CHO parental Ca -7.
`O=C(COC(=O)c1ccc([N+](=O)[O-])s1)Nc1ccc(F)cc1` gave TAAR1 antagonist 13, TAAR1 ag 4, OX1R antag-1 42*, OX1R antag-2 3 and CHO parental Ca -2.
Screening CCOC(=O)c1ccc([N+](=O)[O-])c(CS(=O)(=O)c2ccc(Cl)cc2)c1 returned TAAR1 antagonist 25, TAAR1 ag 2, OX1R antag-1 16, OX1R antag-2 -17 and CHO parental Ca -5.
Screening O=C(CNC(=O)c1nc[nH]c1C(=O)N1CCc2ccccc2C1)OCc1ccccc1 returned TAAR1 antagonist 62*, TAAR1 ag 21, OX1R antag-1 33, OX1R antag-2 -17 and CHO parental Ca -16.
Screening CCOC(=O)c1nc(C)n(-c2ccc([N+](=O)[O-])cc2)n1 returned TAAR1 antagonist -6, TAAR1 ag 4, OX1R antag-1 49*, OX1R antag-2 -32 and CHO parental Ca 3.
For CCN(CC)c1ccc(/C=N/NC(=O)CC(C)C)cc1 the results were TAAR1 antagonist 2, TAAR1 ag 1, OX1R antag-1 7, OX1R antag-2 -7 and CHO parental Ca 1.
For Cc1ccc(S(=O)(=O)N2[C@H](CC(=O)c3cccs3)OC[C@@H]2C)cc1 the results were TAAR1 antagonist -19 and TAAR1 ag -2.
CCOc1cc(C(=O)Nc2cccc3ncccc23)cc(OCC)c1OCC was read as TAAR1 antagonist -5, TAAR1 ag 14, OX1R antag-1 9, OX1R antag-2 -27 and CHO parental Ca -17.
Screening Cc1cc(C)c(N=C2CCCN2Cc2ccccc2)c(C#N)c1 returned TAAR1 antagonist 2, TAAR1 ag 12, OX1R antag-1 29, OX1R antag-2 8 and CHO parental Ca 40*.
`Cc1[nH]c2ccccc2c1CC(=O)Nc1ccc(Nc2cccnc2)c(-c2ccc(Oc3ccccc3)cc2)c1` gave TAAR1 antagonist 9 and TAAR1 ag 0.
`CCC(=O)OCCNc1cc(Sc2nc3ccccc3[nH]2)c2nonc2c1[N+](=O)[O-]` gave TAAR1 antagonist 20, TAAR1 ag 11, OX1R antag-1 93*, OX1R antag-2 30 and CHO parental Ca 61*.
Cc1c(Cc2ccccc2)c(=O)oc2cc(O)cc(O)c12 was read as TAAR1 antagonist 16, TAAR1 ag 20, OX1R antag-1 47, OX1R antag-2 -3 and CHO parental Ca -2.
For CN(Cc1cccc(F)c1)C(=O)c1ccccc1Sc1ccccc1C#N the results were TAAR1 antagonist 12, TAAR1 ag 1, OX1R antag-1 41, OX1R antag-2 -21 and CHO parental Ca -4.
Nc1ccc2ccc(O)cc2c1 was read as TAAR1 antagonist 6 and TAAR1 ag 0.
CC1CC1C(=O)OCC(=O)NNC(=O)c1ccc([N+](=O)[O-])cc1 (stereo not given) was read as TAAR1 antagonist 5, TAAR1 ag 5, OX1R antag-1 34*, OX1R antag-2 9 and CHO parental Ca -12.
For CC(C)=CCc1c(O)cc2oc3c(CC=C(C)C)c(O)c(O)c(CC=C(C)C)c3c(=O)c2c1O the results were TAAR1 antagonist 58*, TAAR1 ag 4, OX1R antag-1 37, OX1R antag-2 6 and CHO parental Ca -15.
Screening CC(=O)NCc1ccc(OCCCN2CCC(C(O)(c3ccccc3)c3ccccc3)CC2)cc1 returned TAAR1 antagonist -1 and TAAR1 ag 8.
COC(=O)[C@]12CCCCC=C1N(Cc1cccc3ccccc13)C(=O)[C@H](CC(=O)N1CCSCC1)C2 was read as TAAR1 antagonist 53* and TAAR1 ag 12.
Screening COc1ccc(C(=O)c2ccc(N(C)C)cc2)c2ccccc12 returned TAAR1 antagonist 13, TAAR1 ag 13, OX1R antag-1 22, OX1R antag-2 58* and CHO parental Ca 33*.
Screening CC(C)CNc1cccc2c1S(=O)(=O)N(Cc1cccc(F)c1)[C@@H](C)[C@H](c1ccccc1)O2 returned TAAR1 antagonist 3 and TAAR1 ag 0.
CCc1c(C2(O)CCCCC2)[nH]c2ccc(C(F)(F)F)cc12 was read as TAAR1 antagonist 4, TAAR1 ag -1, OX1R antag-1 59*, OX1R antag-2 35 and CHO parental Ca 40*.
`CN(CC(O)Cn1c2ccccc2c2ccccc21)S(C)(=O)=O` (stereo not given) gave TAAR1 antagonist 1, TAAR1 ag 6, OX1R antag-1 -5, OX1R antag-2 7 and CHO parental Ca -3.
For CON(C)C(=O)[C@H]1C[C@@H]2[C@H](C[C@@H](c3ccccc3)[C@H]1C)N(c1ccc(F)cc1)C(=O)N2CCCOc1ccccc1 the results were TAAR1 antagonist 3 and TAAR1 ag 0.
For CSCCC(C(=O)Nc1c(C)cccc1C)n1c(-c2cc(C)cs2)nc2ccccc21 (stereo not given) the results were TAAR1 antagonist -25 and TAAR1 ag -2.
`FC(F)Sc1ccc(NC(=S)NC2CCCCC2)cc1` gave TAAR1 antagonist 14, TAAR1 ag 11, OX1R antag-1 42*, OX1R antag-2 24 and CHO parental Ca 11.
`c1ccc2[nH]c(CSc3nc4ccccc4s3)nc2c1` gave TAAR1 antagonist 12, TAAR1 ag 17, OX1R antag-1 72*, OX1R antag-2 8 and CHO parental Ca -21.
CCOc1cc(CNC(=O)CCCn2c(=O)c3cccn3c3cccnc32)cc(OCC)c1OCC was read as TAAR1 antagonist 5, TAAR1 ag 2, OX1R antag-1 68*, OX1R antag-2 4 and CHO parental Ca -19.
